Measured values collected from several papers.
Target: RAC-alpha serine/threonine-protein kinase (AKT1, Homo sapiens, UniProt P31749)

O=c1[nH]c2ccccc2n1C1CCN(Cc2ccc(-c3[nH]c4cc5ncnc5cc4nc3-c3ccccc3)cc2)CC1  remaining signal (cell-free assay; 0.5 µM): 114%
COc1ncccc1-c1cnn2ccc(N3CCN(C(=O)OC(C)C)CC3)nc12  remaining binding (binding, competition with immobilised ligand; 1 µM): 100%
Cn1cc(-c2cccc(N3CCc4c(sc5c4CC(C)(C)C5)C3=O)c2CO)cc(Nc2ccncn2)c1=O  inhibition (enzyme activity, inhibitor; 1 µM): 4%
O=C(NCc1ncc(C(F)(F)F)cc1Cl)c1ccc2c(c1)C1(CCS(=O)(=O)CC1)[C@H](C1CC1)N2S(=O)(=O)c1ccc(F)cc1  remaining binding (cell-free assay, competition with immobilised ligand; 1 µM): 96%
C#Cc1n[nH]c2c(-c3cn([C@@H](C)c4ccccc4)c(=O)[nH]c3=O)cc(F)cc12  inhibition (enzyme activity, inhibitor; 0.1 µM): 1.4%
Cn1cc(-c2cc(F)cc(N3CCn4c(cc5c4CCCC5)C3=O)c2CO)cc(Nc2ccc(N3CCN(C4COC4)CC3)cn2)c1=O  inhibition (enzyme activity, inhibitor; 0.1 µM): 5%
C#Cc1n[nH]c2c(-c3cn(C(C)c4ccccn4)c(=O)[nH]c3=O)cc(F)cc12 (stereo not drawn)  inhibition (enzyme activity, inhibitor; 1 µM): 3.7%
COc1cc(Nc2ncc(F)c(Nc3ccc4c(n3)NC(=O)C(C)(C)O4)n2)cc(OC)c1OC  inhibition (binding, competition with immobilised ligand; 10 µM): 0%
Nc1ncc(-c2nc(N3CCOCC3)nc(N3CCOCC3)n2)c(C(F)F)n1  remaining binding (binding, competition with immobilised ligand; 10 µM): 94%
Cc1nn(C)cc1-c1nc2c(N3CCN(Cc4ccc(Cl)cc4)CC3)c(Cl)cnc2[nH]1  remaining binding (binding, competition with immobilised ligand; 1 µM): 100%
Cn1cncc1[C@](O)(COc1ccc(C#N)cc1-c1ccc(OC(F)(F)F)cc1)c1ccc(C#N)cc1  remaining binding (cell-free assay, competition with immobilised ligand; 1 µM): 84%
CC(C)(C)c1cc(C=C(C#N)C#N)cc(Br)c1O  remaining activity (enzyme activity, inhibitor; 0.5 µM): 108%
